TRPC6 activator: mouse TRPC6 channel activation | Q61143 | HEK293-TRPC6 membrane potential dye fluorescence; active compounds read high | B-score at 10 µM | 310,000 compounds, 0.13% hits;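 active means B-score of the integrated fluorescence ratio above library mean plus 3 SD, and starting fluorescence ratio within library mean plus 5 SD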;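 further: higher score means more depolarization so channel activation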
Target sequence (Q61143 whole entry, looked up): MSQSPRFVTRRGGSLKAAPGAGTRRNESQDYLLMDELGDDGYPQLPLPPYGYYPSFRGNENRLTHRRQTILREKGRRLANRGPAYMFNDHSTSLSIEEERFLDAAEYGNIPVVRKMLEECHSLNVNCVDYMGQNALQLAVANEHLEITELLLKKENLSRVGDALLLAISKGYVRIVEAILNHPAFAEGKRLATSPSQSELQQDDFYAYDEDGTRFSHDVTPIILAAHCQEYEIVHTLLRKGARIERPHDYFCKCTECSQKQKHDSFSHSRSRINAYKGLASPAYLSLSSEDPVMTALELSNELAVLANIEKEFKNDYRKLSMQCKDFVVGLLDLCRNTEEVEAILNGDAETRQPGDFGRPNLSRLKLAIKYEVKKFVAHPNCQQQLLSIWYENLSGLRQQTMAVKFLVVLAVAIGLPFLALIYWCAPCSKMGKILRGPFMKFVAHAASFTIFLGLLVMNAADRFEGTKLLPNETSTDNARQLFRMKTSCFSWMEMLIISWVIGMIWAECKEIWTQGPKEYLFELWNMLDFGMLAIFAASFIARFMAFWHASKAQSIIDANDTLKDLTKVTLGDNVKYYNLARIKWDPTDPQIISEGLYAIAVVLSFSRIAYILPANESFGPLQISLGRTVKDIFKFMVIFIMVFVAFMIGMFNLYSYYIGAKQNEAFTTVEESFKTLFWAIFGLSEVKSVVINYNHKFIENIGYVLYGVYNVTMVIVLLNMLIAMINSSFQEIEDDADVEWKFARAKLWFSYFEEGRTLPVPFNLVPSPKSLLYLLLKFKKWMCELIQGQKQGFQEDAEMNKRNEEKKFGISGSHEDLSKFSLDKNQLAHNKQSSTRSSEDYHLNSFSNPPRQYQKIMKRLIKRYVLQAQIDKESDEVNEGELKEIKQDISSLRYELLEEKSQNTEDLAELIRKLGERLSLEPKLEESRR
TRPC6 inh: blocks the mouse TRPC6 cation channel; Q61143; HEK293-TRPC6, membrane potential dye, ACh-evoked depolarization; active compounds read low; B-score at 10 µM; 310,000 compounds, 1.1% hits;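 active means B-score under library mean minus 3 SD, initial fluorescence not abnormally high, positive integrated signal ratio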;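 further: B-score derived from integrated fluorescence ratio over the kinetic read; more negative B-score means stronger inhibition of depolarization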
TRPC4 PAM: allosterically enhances the mouse TRPC4 cation channel; AID 2227; HEK293 TRPC4beta/mu-opioid, DAMGO EC20, Fluo-4 Ca2+ flux; active compounds read high; 310,000 compounds, 0.42% hits; Q9QUQ5; B-score at 10 µM;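 active means B-score of calcium response area above 5 SD of library B-scores, with initial fluorescence ratio within 5 SD of library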;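 further: B-score of integrated fluorescence ratio over time as area under calcium response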
TRPC4 act: activators of mouse TRPC4 channel; Q9QUQ5; HEK293 TRPC4beta/mu-opioid, Fluo4 calcium fluorescence; active compounds read high; B-score at 10 µM; 310,000 compounds, 0.49% hits; AID 2237;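 active means B-score above 5 SD of library B-scores, and initial fluorescence ratio not above library mean plus 5 SD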;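 further: positive B-score marks a calcium rise read as TRPC4 activation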
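Technique: kinetic Fluo4 calcium fluorescence; Test system: TRPC4beta and mu-opioid receptor HEK293 stable cells; Measure: B-scored integrated calcium fluorescence ratio; Benchmarks: low control buffer alone, high control maximal DAMGO; Schedule: 45 min room-temperature Fluo4 loading, 110 s read.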
TRPC4 inh: blocks the mouse TRPC4 cation channel | 300,000 compounds, 0.39% hits | HEK293 TRPC4beta/mu-opioid, DAMGO-evoked Fluo4 calcium flux; active compounds read low | B-score at 10 µM;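 active means B-score over 3 SD under the library average, no early fluorescence shift, positive overall ratio signal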
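Assay system: TRPC4beta/mu-opioid receptor HEK293 cell line; compound dosing: single concentration per test compound; detection: Fluo4 Ca2+ flux fluorescence; evaluation: per-well B score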
* hit, by the source's call; i = inactive. Rows were chosen to be rich in hits. Some 2.3% of all compounds tested hit in one or more screens of this group.

SMILES	TRPC6 activator	TRPC6 inh	TRPC4 PAM	TRPC4 act	TRPC4 inh
COc1ccc(C(c2c(O)ccc3ccccc23)N2CCOCC2)c(OC)c1 (stereo not given)	i	i	i	i	-6*
Cc1cccn2c(=O)c(/C=C(\C#N)C(N)=O)c(N3CCN(c4ccccc4)CC3)nc12	i	i	12*	i	i
COc1ccc(C(=O)CN2CCN(c3cc(C)nc4ccccc34)CC2)cc1	i	i	i	i	i
COCCNC(=O)/C(C#N)=C/C=C/c1ccccc1	i	i	i	i	i
CC(C)c1c(O)nc(SCCN(C)C)[nH]c1=O	i	i	35*	i	i
Cc1cc(Br)cc2c(C(=O)NCC3CCCO3)cc(-c3cccs3)nc12 (stereo not given)	i	i	i	i	i
N=c1ccn(Cc2ccc(Cl)c(Cl)c2)cc1	i	i	i	61*	i
CCCOP(=O)(c1ccc(N(C)C)cc1)C(O)c1c(Cl)cccc1Cl (stereo not given)	i	i	i	i	i
COc1ccc(CN(CC(=O)NCc2ccc(F)cc2)C(=O)CCC(=O)Nc2nccs2)cc1	i	i	i	i	i
Cc1ccc(N=Cc2cc(Br)cc(Cl)c2O)cc1	i	i	i	i	i
COCCN(C(=O)Cn1nnc2ccccc21)C(C(=O)NC1CCCC1)c1cc(OC)ccc1OC (stereo not given)	24*	i	i	i	i
O=C1CCC(C(=O)N2CCCCCC2)CN1CCc1ccc(Cl)cc1 (stereo not given)	i	i	i	i	i
CC(=O)c1ccc(N2CCN(C(=O)c3ccc(Cn4c(=S)[nH]c5ccc(N6CCOCC6)cc5c4=O)cc3)CC2)cc1	i	i	14*	i	i
CCCN(CCC)CCCNC(=S)Nc1ccc2nc(N3CCN(C)CC3)cc(C)c2c1	i	i	13*	i	i
Cc1cc(NC(=O)c2cnn3cccnc23)nn1CC(=O)Nc1cccnc1	i	i	150*	51*	i
CN(C)CCN(C(=O)CN1C(=O)c2ccccc2C1=O)c1nc2cc3c(cc2s1)OCO3	i	i	i	i	i
CNC(=O)COc1ccc2oc3c(c2c1)CCCC3	i	i	i	i	-6*
COc1ccc(-n2c3c(cc(C(=O)NCC(=O)c4ccccc4)c2=O)C(=O)CC(C)(C)C3)cc1	i	i	i	i	i
CC(C)(C)CC(C)(C)NCC(O)COc1ccc2c(c1)CCC2 (stereo not given)	i	i	i	i	-6*
Cc1cc(Cl)c(OCCOCCN2CCNCC2)c(Cl)c1	i	i	i	62*	i
CCOc1ccc(N2C(=O)CC(N3CCN(C4CCc5ccccc5C4)CC3)C2=O)cc1 (stereo not given)	i	i	14*	i	i
COc1ccc(CCNCC(O)COc2cccc(Br)c2)cc1OC (stereo not given)	i	i	i	i	i
CN1CCN(CC#CCn2c3ccccc3c3ccccc32)CC1	i	i	16*	i	i
Cc1cc(C)c(C(=O)c2ccc(C(=O)N3CCCCC3)cc2)c(C)c1	i	i	16*	i	i
O=C(O)c1ccc2c(c1)C1C=CCC1C(c1cc3c(cc1Br)OCO3)N2 (stereo not given)	i	i	i	i	-7*
SMILES	TRPC6 activator	TRPC6 inh	TRPC4 PAM	TRPC4 act	TRPC4 inh
CC(=O)Nc1ccc(CN2CCCC(CO)(Cc3ccccc3C)C2)cc1 (stereo not given)	i	i	i	i	i
COc1ccc(C(=O)COc2ccc(F)cc2)c(O)c1	i	i	i	i	i
Cc1ccc(C(=O)NC(C)C2CC3CCC2C3)c(C)c1 (stereo not given)	i	i	i	i	i
CCCN(CCC)CCCNC(=O)c1ccc2c(Cl)c3c(nc2c1)CCC3	i	i	i	124*	i
CCOC(=O)C1(Cc2cccc(OC)c2)CCN(Cc2cccc(O)c2)CC1	i	i	i	i	-8*
CCOc1ccc(OCc2ccc(C(=O)N3CCCCC3)o2)cc1	i	i	10*	i	i
CN1CCN(c2ccc([N+](=O)[O-])cc2C(=O)c2ccccc2)CC1	i	i	i	i	i
O=C(Nc1ccc(NC(=O)c2cccnc2Cl)cc1)c1cccc(Cl)c1	i	i	i	i	i
COCCn1c(=N)c(C(=O)NCCc2ccccc2)cc2c(=O)n3cccc(C)c3nc21	i	i	i	i	i
COc1cccc(-n2cnc3sc(C)cc3c2=O)c1	i	i	i	i	i
CC1CCN(CCCOc2ccc(OCc3ccccc3)cc2)CC1	i	i	i	i	-6*
CCN1C(=O)[C@H]2[C@@H](c3ccc(-c4ccc(C(C)=O)cc4)cc3)N3CCCC[C@@]3(C(=O)OC)[C@H]2C1=O	i	i	i	i	i
O=C(COc1ccc(Br)cc1CNC1CCCC1)Nc1ccccc1	i	i	i	62*	i
CC(C)CNC(=O)c1ccccc1N(Cc1ccccc1)S(C)(=O)=O	i	i	i	i	i
CCCCN(CC)CCCNC(=O)c1ccc2c(c1)N(CC)C(=O)c1ccccc1S2(=O)=O	i	i	14*	i	i
COc1ccc(/C=C2\SC(=S)N(CC3CCCO3)C2=O)cc1 (stereo not given)	i	i	i	i	i
Cc1ccc(S(=O)(=O)N(Cc2ccccc2)Cc2ccco2)cc1	i	i	14*	i	i
O=C(Cc1c(F)c(F)c(F)c(F)c1F)Nc1nc(-c2ccccc2)cs1	i	i	i	i	i
CN(C)CC(=O)N1c2ccccc2Sc2ccc(Cl)cc21	i	i	i	i	i
CN(C)CCCN(C(=O)c1ccc(S(=O)(=O)N2CCCCCC2)cc1)c1nc2c(F)cccc2s1	i	i	i	54*	-6*
CCCn1c(SCC(=O)Nc2cc(Cl)ccc2Cl)n[nH]c1=O	i	i	i	i	i
CCOc1ccc(C(CC(=O)O)NS(=O)(=O)c2ccc(C)cc2)cc1OC (stereo not given)	i	i	i	i	i
Cc1ccccc1C(=O)Nc1c(C(=O)N(CCN(C)C)Cc2ccco2)oc2ccccc12	i	i	i	45*	-6*
COc1ccc(CSCCN)cc1Cl	i	i	i	103*	i
CN(C)c1ccc(C(C(=O)NCC2CCCO2)N(Cc2ccccc2)C(=O)c2snc(C(N)=O)c2N)cc1 (stereo not given)	i	i	i	i	i

High-throughput results (PubChem)
